Test results reported in ChEMBL document CHEMBL1914423, “New imidazo[2,1-b]thiazole derivatives: synthesis, in vitro anticancer evaluation, and in silico studies” (Eur J Med Chem, 2011).

Legend:
[1] = Antiproliferative activity against human A375P cells after 48 hrs by MTT assay; type: functional, cell-based
Outline: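 A375P cells in DMEM with 10% FBS at 37 °C, 5% CO2. Seeded at 5×10³ cells/well, held 24 h, then treated with 12-point 3-fold serial dilutions for 48 h. Viability by MTT reduction. IC50 values are means of triplicate experiments.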

[2] = system: HL-60(TB); assay: Anticancer activity against human HL-60(TB) cells assessed as cell growth at 10^-5 M after 48 hrs by SRB assay; type: functional; conditions: HL-60, 48 h, read-out: Activity
Outline: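 NCI-60 single-dose screen. Cells in RPMI 1640 with 5% FBS and 2 mM L-glutamine were plated at 5000–40,000 cells/well and preincubated 24 h at 37 °C before one compound concentration. Time-zero plates were TCA-fixed at drug addition. For suspension cells, settled cells were fixed with cold TCA, then SRB-stained and read at 515 nm. Percent growth was calculated from time-zero, control and treated absorbances.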

[3] = system: K562; assay: Anticancer activity against human K562 cells assessed as cell growth at 10^-5 M after 48 hrs by SRB assay; type: functional; conditions: K562, 48 h, read-out: Activity
Outline: (§1)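 NCI-60 single-dose screen at one concentration. Cells grown in RPMI 1640 with 5% FBS and 2 mM L-glutamine, plated at 5000–40,000 cells/well, and pre-incubated 24 h at 37 °C in 5% CO2 before DMSO-dissolved drug was added. Cells fixed with TCA, SRB-stained, absorbance read at 515 nm. Percent growth calculated against time-zero and untreated control plates.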

[4] = system: RPMI-8226; assay: Anticancer activity against human RPMI8226 cells assessed as cell growth at 10^-5 M after 48 hrs by SRB assay; type: functional; conditions: RPMI-8226, 48 h, read-out: Activity
[5] = system: NCI-H226; assay: Anticancer activity against human NCI-H226 cells assessed as cell growth at 10^-5 M after 48 hrs by SRB assay; type: functional; conditions: NCI-H226, 48 h, read-out: Activity
[6] = system: HCC 2998; assay: Anticancer activity against human HCC2998 cells assessed as cell growth at 10^-5 M after 48 hrs by SRB assay; type: functional; conditions: HCC 2998, 48 h, read-out: Activity; outline: as §1
[7] = system: HCT-15; assay: Anticancer activity against human HCT15 cells assessed as cell growth at 10^-5 M after 48 hrs by SRB assay; type: functional; conditions: HCT-15, 48 h, read-out: Activity; outline: as §1
[8] = system: KM12; assay: Anticancer activity against human KM12 cells assessed as cell growth at 10^-5 M after 48 hrs by SRB assay; type: functional; conditions: KM12, 48 h, read-out: Activity; outline: as §1
[9] = system: SF-268; assay: Anticancer activity against human SF268 cells assessed as cell growth at 10^-5 M after 48 hrs by SRB assay; type: functional; conditions: SF-268, 48 h, read-out: Activity
[10] = system: SF-295; assay: Anticancer activity against human SF295 cells assessed as cell growth at 10^-5 M after 48 hrs by SRB assay; type: functional; conditions: SF-295, 48 h, read-out: Activity
[11] = system: SNB-75; assay: Anticancer activity against human SNB75 cells assessed as cell growth at 10^-5 M after 48 hrs by SRB assay; type: functional; conditions: SNB-75, 48 h, read-out: Activity
Outline: (§2)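 NCI-60 single-dose screen: cells in RPMI 1640 with 5% FBS and 2 mM L-glutamine, plated at 5000–40,000 cells/well by doubling time, and preincubated 24 h at 37 °C. Compound given at one concentration from DMSO stock. Cells TCA-fixed and SRB-stained, absorbance at 515 nm. Percent growth relative to time-zero and untreated controls; inhibition % = 100 − growth %.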

[12] = system: U-251; assay: Anticancer activity against human U251 cells assessed as cell growth at 10^-5 M after 48 hrs by SRB assay; type: functional; conditions: U-251, 48 h, read-out: Activity; outline: as §2
[13] = system: LOX IMVI; assay: Anticancer activity against human LOXIMVI cells assessed as cell growth at 10^-5 M after 48 hrs by SRB assay; type: functional; conditions: read-out: Activity; outline: as §1
[14] = system: Malme-3M; assay: Anticancer activity against human MALME-3M cells assessed as cell growth at 10^-5 M after 48 hrs by SRB assay; type: functional; conditions: read-out: Activity; outline: as §1
[15] = system: MDA-MB-435; assay: Anticancer activity against human MDA-MB-435 cells assessed as cell growth at 10^-5 M after 48 hrs by SRB assay; type: functional; conditions: MDA-MB-435, 48 h, read-out: Activity
[16] = system: SK-MEL-28; assay: Anticancer activity against human SK-MEL-28 cells assessed as cell growth at 10^-5 M after 48 hrs by SRB assay; type: functional; conditions: SK-MEL-28, 48 h, read-out: Activity
[17] = system: OVCAR-3; assay: Anticancer activity against human OVCAR3 cells assessed as cell growth at 10^-5 M after 48 hrs by SRB assay; type: functional; conditions: OVCAR-3, 48 h, read-out: Activity
[18] = system: OVCAR-5; assay: Anticancer activity against human OVCAR5 cells assessed as cell growth at 10^-5 M after 48 hrs by SRB assay; type: functional; conditions: OVCAR-5, 48 h, read-out: Activity
[19] = system: OVCAR-8; assay: Anticancer activity against human OVCAR8 cells assessed as cell growth at 10^-5 M after 48 hrs by SRB assay; type: functional; conditions: OVCAR-8, 48 h, read-out: Activity
[20] = system: SK-OV-3; assay: Anticancer activity against human SKOV3 cells assessed as cell growth at 10^-5 M after 48 hrs by SRB assay; type: functional; conditions: SK-OV-3, 48 h, read-out: Activity
[21] = system: 786-0; assay: Anticancer activity against human 786-0 cells assessed as cell growth at 10^-5 M after 48 hrs by SRB assay; type: functional; conditions: 786-0, 48 h, read-out: Activity; outline: as §1
[22] = system: A498; assay: Anticancer activity against human A498 cells assessed as cell growth at 10^-5 M after 48 hrs by SRB assay; type: functional; conditions: A498, 48 h, read-out: Activity; outline: as §1
[23] = system: ACHN; assay: Anticancer activity against human ACHN cells assessed as cell growth at 10^-5 M after 48 hrs by SRB assay; type: functional; conditions: read-out: Activity; outline: as §1
[24] = system: CAKI-1; assay: Anticancer activity against human Caki1 cells assessed as cell growth at 10^-5 M after 48 hrs by SRB assay; type: functional; conditions: CAKI-1, 48 h, read-out: Activity; outline: as §1
[25] = system: SN12C; assay: Anticancer activity against human SN12C cells assessed as cell growth at 10^-5 M after 48 hrs by SRB assay; type: functional; conditions: read-out: Activity
[26] = system: PC-3; assay: Anticancer activity against human PC3 cells assessed as cell growth at 10^-5 M after 48 hrs by SRB assay; type: functional; conditions: PC-3, 48 h, read-out: Activity
[27] = system: DU-145; assay: Anticancer activity against human DU145 cells assessed as cell growth at 10^-5 M after 48 hrs by SRB assay; type: functional; conditions: DU-145, 48 h, read-out: Activity; outline: as §1

SMILES | IC50 [1] | growth at 10 µM [2] | growth at 10 µM [3] | growth at 10 µM [4] | growth at 10 µM [5] | growth at 10 µM [6] | growth at 10 µM [7] | growth at 10 µM [8] | growth at 10 µM [9] | growth at 10 µM [10] | growth at 10 µM [11] | growth at 10 µM [12] | growth at 10 µM [13] | growth at 10 µM [14] | growth at 10 µM [15] | growth at 10 µM [16] | growth at 10 µM [17] | growth at 10 µM [18] | growth at 10 µM [20] | growth at 10 µM [21] | also measured
COc1cccc(-c2nc3sccn3c2-c2ccnc(NCCNC(=O)Nc3ccccc3)n2)c1 | > 10 µM | 122% | 99.4% | 55.5% | 109% | 113% | 87.8% | 92% | 103% | 110% | 90.8% | 108% | 102% | 112% | 96.6% | 108% | 109% | 126% | 99% | 96.8% | growth at 10 µM [19]: 74.7%; growth at 10 µM [22]: 103%; growth at 10 µM [23]: 95.5%; growth at 10 µM [24]: 117%; growth at 10 µM [25]: 65.6%; growth at 10 µM [26]: 84.2%; growth at 10 µM [27]: 102%
COc1cccc(-c2nc3sccn3c2-c2ccnc(NCCNC(=O)Nc3cccc(C(F)(F)F)c3)n2)c1 | 5.3 µM | 62.8% | 39.9% | 20.4% | 94.9% | 40.8% | 45.9% | 33.5% | 62.3% | 37.7% | 71.8% | 58.1% | 44.3% | 85.1% | 21.5% | 78.4% | 66.3% | 103% | 78.6% | 65.6% | growth at 10 µM [19]: 21.3%; growth at 10 µM [22]: 61.6%; growth at 10 µM [23]: 46.2%; growth at 10 µM [24]: 40%; growth at 10 µM [25]: 68.8%; growth at 10 µM [26]: 32.9%; growth at 10 µM [27]: 79.8%
O=C(NCCNc1nccc(-c2c(-c3cccc(O)c3)nc3sccn23)n1)Nc1ccccc1 | > 10 µM | 95.1% | 70.6% | 58.3% | 105% | 94.7% | 92.7% | 68.8% | 79.8% | 99.5% | 71.6% | 108% | 79.6% | 36.1% | 31.1% | 57.4% | 112% | 114% | 92.3% | 100% | growth at 10 µM [19]: 68.1%; growth at 10 µM [22]: 99.7%; growth at 10 µM [23]: 85.3%; growth at 10 µM [24]: 111%; growth at 10 µM [25]: 64.3%; growth at 10 µM [26]: 86.6%; growth at 10 µM [27]: 110%
O=C(NCCNc1nccc(-c2c(-c3cccc(O)c3)nc3sccn23)n1)Nc1cccc(C(F)(F)F)c1 | 4.2 µM | 36.4% | 70.6% | -4.81% | 97% | 23% | 84.7% | 14.1% | 26.2% | 75.5% | 66.2% | 81.6% | 64.5% | 23.6% | -3.01% | 48.8% | 76.7% | 117% | 85% | 79.4% | growth at 10 µM [19]: 41.1%; growth at 10 µM [22]: 111%; growth at 10 µM [23]: 85.1%; growth at 10 µM [24]: 90.3%; growth at 10 µM [25]: 70.7%; growth at 10 µM [26]: 26.7%; growth at 10 µM [27]: 89%
O=C(NCCNc1nccc(-c2c(-c3cccc(O)c3)nc3sccn23)n1)Nc1cc(C(F)(F)F)cc(C(F)(F)F)c1 | > 10 µM | 97.3% | 72.7% | 45.7% | 101% | 65.5% | 79.2% | 43.1% | 69.4% | 66.8% | 66.1% | 77% | 60.6% | 60.5% | 9.9% | 68.8% | 82.2% | 96.5% | 89.3% | 82% | growth at 10 µM [19]: 52.8%; growth at 10 µM [22]: 86%; growth at 10 µM [23]: 65.9%; growth at 10 µM [24]: 72.3%; growth at 10 µM [25]: 82.8%; growth at 10 µM [26]: 51.2%; growth at 10 µM [27]: 97.1%
COc1cccc(-c2nc3sccn3c2-c2ccnc(NCCNC(=O)c3cc(N4CCOCC4)cc(C(F)(F)F)c3)n2)c1 | > 10 µM | 113% | 90.1% | 39.1% | 104% | 98.7% | 88.5% | 83.2% | 85.7% | 83.7% | 72.2% | 100% | 79.2% | 80.8% | 62.8% | 88.2% | 96.3% | 110% | 99.4% | 74.4% | growth at 10 µM [22]: 86%; growth at 10 µM [23]: 80.1%; growth at 10 µM [24]: 83%; growth at 10 µM [25]: 89.3%; growth at 10 µM [26]: 66.3%; growth at 10 µM [27]: 94.6%
O=C(NCCNc1nccc(-c2c(-c3cccc(O)c3)nc3sccn23)n1)c1cccc(C(F)(F)F)c1 | 2.1 µM | 95.5% | 56.2% | 44.2% | 88.5% | 117% | 87.8% | 81% | 86.7% | 69.6% | 73.8% | 84.8% | 53.4% | 0.75% | 21.7% | 38.5% | 89.8% | 113% | 84.2% | 89.3% | growth at 10 µM [22]: 84.5%; growth at 10 µM [23]: 66%; growth at 10 µM [24]: 75.6%; growth at 10 µM [25]: 83.2%; growth at 10 µM [26]: 67.3%; growth at 10 µM [27]: 91.4%
